Experimental data as given in ChEMBL document CHEMBL4373656, “A MedChem toolbox for cereblon-directed PROTACs” (Medchemcomm, 2019).
Active and inactive are the calls of the source. The rule behind the calls is not given here. *1 amine or outer side, *2 acyl side, *3 side chain or, on linkers, in order; H or OH if unused. Where a SMILES comes first, the peptide text is derived from it. The star is where a group is joined. X1 = O=C1CCC(N2C(=O)c3cccc(NCCCOCCCCOCCCN*)c3C2=O)C(=O)N1; Suc = O=C(CCC(=O)[*:2])[*:1]

Key:
[1] = molecular target: T1, Cereblon/Ikaros (Homo sapiens) (UniProt Q96SW2+Q13422); experiment: Protac activity at CRBN/ IKZF1 in human MM1S cells assessed as IKZF1 degradation by measuring IKZF1/tubulin ratio at 0.1 uM after 16 hrs by Western blot analysis relative to tubulin; type: cell-based; parameters: unit not given here
Outline: (§1)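 MM1S multiple myeloma cells were exposed to each compound for 16 h at the indicated concentrations, including 100 nM and 1 μM. Lysates were analysed by western blot for CRBN and for the neo-substrate IKZF1.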

[2] = molecular target: T1, Cereblon/Ikaros (Homo sapiens); experiment: Protac activity at CRBN/ IKZF1 in human MM1S cells assessed as CRBN degradation at 100 nM to 1 uM after 16 hrs by Western blot analysis; type: cell-based; outline: as §1
MM1.S = experiment: Antiproliferative activity against human MM1S cells at 1 nM to 10 uM after 4 hrs by CellTiter-Glo assay; type: functional, cell-based
[3] = molecular target: T1, Cereblon/Ikaros (Homo sapiens); experiment: Protac activity at CRBN/ IKZF1 in human MM1S cells assessed as reduction in IKZF1 degradation at 0.001 to 0.01 uM after 16 hrs by Western blot analysis; type: cell-based
[4] = molecular target: T1, Cereblon/Ikaros (Homo sapiens); experiment: Protac activity at CRBN/ IKZF1 in human MM1S cells assessed as Bax protein expression at 0.1 to 10 uM after 16 hrs by Western blot analysis relative to tubulin; type: cell-based

Ratio [1]	Activity [2]	Activity [3]	Activity [4]	Structure (SMILES)	Activity (MM1.S)
99	–	–	–	Cc1ncsc1-c1ccc(CNC(=O)[C@@H]2C[C@@H](O)CN2C(=O)[C@@H](NC(=O)CCCCOCCCCCOCCCCCCNc2cccc3c2C(=O)N(C2CCC(=O)NC2=O)C3=O)C(C)(C)C)cc1 (stereo not given in full)	–
16	inactive	–	–	O=C(CC12CC3CC(CC(C3)C1)C2)NCCOCCOCCOCCNc1cccc2c1C(=O)N(C1CCC(=O)NC1=O)C2=O (stereo not given)	–
–	–	–	inactive	CSCC[C@H](NC(=O)[C@@H]1CCCN1C(=O)[C@@H](NC(=O)CCC(=O)NCCCOCCCCOCCCNc1cccc2c1C(=O)N(C1CCC(=O)NC1=O)C2=O)C(C)C)C(=O)N[C@@H](CC(C)C)C(=O)N[C@@H](CCCCN)C(=O)O (stereo not given in full) ({X1-Suc}-VPMLK-OH)	–
24	inactive	–	–	O=C(CC12CC3CC(CC(C3)C1)C2)NCCCOCCOCCOCCCNc1cccc2c1C(=O)N(C1CCC(=O)NC1=O)C2=O (stereo not given)	–

Continued, compound first:

Structure (SMILES)	Ratio [1]	Activity [2]	Activity [3]	Activity [4]	Activity (MM1.S)
O=C(CC12CC3CC(CC(C3)C1)C2)NCCCOCCCCOCCCNc1cccc2c1C(=O)N(C1CCC(=O)NC1=O)C2=O (stereo not given)	30	inactive	–	–	–
O=C(CC12CC3CC(CC(C3)C1)C2)NCCCOCCOCCCNc1cccc2c1C(=O)N(C1CCC(=O)NC1=O)C2=O (stereo not given)	15	inactive	–	–	–
O=C1CCC(N2C(=O)c3cccc(NCCOCCOCCNc4cccc5c4C(=O)N(C4CCC(=O)NC4=O)C5=O)c3C2=O)C(=O)N1 (stereo not given)	79	–	–	–	–
O=C(CC12CC3CC(CC(C3)C1)C2)NCCOCCOCCNc1cccc2c1C(=O)N(C1CCC(=O)NC1=O)C2=O (stereo not given)	7.1	inactive	Active	–	Active
